In ChEMBL document CHEMBL4052710 (Bioorg Med Chem Lett, 2017):

How the values were obtained:
[1] = system: OVCAR-5; test: Growth inhibition of human OVCAR5 cells incubated for 72 hrs at 1 uM by CCK8 assay; assay type: functional; details: OVCAR-5, 72 h, read-out: GI
In short: (§1)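 CCK8 viability assay on a panel of human cancer cell lines, with an initial screen at fixed concentrations of 1 µM and 10 µM.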

[2] = system: HeLa; test: Growth inhibition of human HeLa cells incubated for 72 hrs at 1 uM by CCK8 assay; assay type: functional; details: read-out: GI; in short: as §1
[3] = system: OVCAR-5; test: Growth inhibition of human OVCAR5 cells incubated for 72 hrs at 10 uM by CCK8 assay; assay type: functional; details: OVCAR-5, 72 h, read-out: GI; in short: as §1
[4] = system: NCI-H1299; test: Growth inhibition of human H1299 cells incubated for 72 hrs at 1 uM by CCK8 assay; assay type: functional; details: NCI-H1299, 72 h, read-out: GI; in short: as §1
[5] = system: T47D; test: Growth inhibition of human T47D cells incubated for 72 hrs at 10 uM by CCK8 assay; assay type: functional; details: read-out: GI; in short: as §1
[6] = system: HeLa; test: Growth inhibition of human HeLa cells incubated for 72 hrs at 10 uM by CCK8 assay; assay type: functional; details: read-out: GI; in short: as §1
[7] = system: NCI-H460; test: Growth inhibition of human H460 cells incubated for 72 hrs at 1 uM by CCK8 assay; assay type: functional; details: NCI-H460, 72 h, read-out: GI; in short: as §1
[8] = system: SiHa; test: Growth inhibition of human SiHa cells incubated for 72 hrs at 10 uM by CCK8 assay; assay type: functional; details: read-out: GI; in short: as §1
[9] = system: NCI-H1299; test: Growth inhibition of human H1299 cells incubated for 72 hrs at 10 uM by CCK8 assay; assay type: functional; details: NCI-H1299, 72 h, read-out: GI; in short: as §1
[10] = system: NCI-H460; test: Growth inhibition of human H460 cells incubated for 72 hrs at 10 uM by CCK8 assay; assay type: functional; details: NCI-H460, 72 h, read-out: GI; in short: as §1
[11] = system: SiHa; test: Growth inhibition of human SiHa cells incubated for 72 hrs at 1 uM by CCK8 assay; assay type: functional; details: read-out: GI; in short: as §1
[12] = system: T47D; test: Growth inhibition of human T47D cells incubated for 72 hrs at 1 uM by CCK8 assay; assay type: functional; details: read-out: GI; in short: as §1
[13] = system: A549; test: Growth inhibition of human A549 cells incubated for 72 hrs at 1 uM by CCK8 assay; assay type: functional; details: A549, 72 h, read-out: GI; in short: as §1
[14] = system: A549; test: Growth inhibition of human A549 cells incubated for 72 hrs at 10 uM by CCK8 assay; assay type: functional; details: A549, 72 h, read-out: GI; in short: as §1
[15] = target: Vascular endothelial growth factor receptor 2 (Homo sapiens, UniProt P35968); test: Inhibition of human VEGFR2 at 1 uM by enzymatic radiometric assay
[16] = target: CDK4/Cyclin D3 (Homo sapiens) (UniProt P11802+P30281); test: Inhibition of human CDK4/CyclinD3 at 1 uM by enzymatic radiometric assay; assay type: protein-complex assay
In short: (§2)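 Kinase panel run through the Eurofins KinaseProfiler, with compound at a fixed 1 µM. Values are means of two independent experiments.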

[17] = target: CDK3/Cyclin E (Homo sapiens) (UniProt P24864+Q00526); test: Inhibition of human CDK3/CyclinE at 1 uM by enzymatic radiometric assay; assay type: protein-complex assay; in short: as §2
[18] = target: CDK2/Cyclin A2 (Homo sapiens) (UniProt P24941+P20248); test: Inhibition of human CDK2/CyclinA at 1 uM by enzymatic radiometric assay; assay type: protein-complex assay; in short: as §2
[19] = target: Cyclin-dependent kinase 2/cyclin E1 (Homo sapiens) (UniProt P24864+P24941); test: Inhibition of human CDK2/CyclinE at 1 uM by enzymatic radiometric assay; assay type: protein-complex assay; in short: as §2
[20] = target: CDK7/Cyclin H/MNAT1 (Homo sapiens) (UniProt P51946+P50613+P51948); test: Inhibition of human CDK7/CyclinH/MAT1 at 1 uM by enzymatic radiometric assay; assay type: protein-complex assay
[21] = target: T1, Cyclin-dependent kinase 5/CDK5 activator 1 (Homo sapiens) (UniProt Q00535+Q15078); test: Inhibition of human CDK5/p25 at 1 uM by enzymatic radiometric assay; assay type: protein-complex assay
[22] = target: CDK9/cyclin T1 (Homo sapiens) (UniProt O60563+P50750); test: Inhibition of human CDK9/CyclinT1 at 1 uM by enzymatic radiometric assay; assay type: protein-complex assay
[23] = target: CDK18/Cyclin Y (Homo sapiens) (UniProt Q07002+Q8ND76); test: Inhibition of human CDK18/CyclinY at 1 uM by enzymatic radiometric assay; assay type: protein-complex assay; in short: as §2
[24] = target: CDK6/cyclin D3 (Homo sapiens) (UniProt P30281+Q00534); test: Inhibition of human CDK6/CyclinD3 at 1 uM by enzymatic radiometric assay; assay type: protein-complex assay
[25] = target: Cyclin-dependent kinase 1/cyclin B1 (Homo sapiens) (UniProt P06493+P14635); test: Inhibition of human CDK1/CyclinB at 1 uM by enzymatic radiometric assay; assay type: protein-complex assay; in short: as §2
[26] = target: CDK12/Cyclin K (Homo sapiens) (UniProt O75909+Q9NYV4); test: Inhibition of human CDK12/CyclinK at 1 uM by enzymatic radiometric assay; assay type: protein-complex assay; in short: as §2
[27] = target: T1, Cyclin-dependent kinase 5/CDK5 activator 1 (Homo sapiens); test: Inhibition of human CDK5/p35 at 1 uM by enzymatic radiometric assay; assay type: protein-complex assay

Sequence of Vascular endothelial growth factor receptor 2 (P35968 whole entry): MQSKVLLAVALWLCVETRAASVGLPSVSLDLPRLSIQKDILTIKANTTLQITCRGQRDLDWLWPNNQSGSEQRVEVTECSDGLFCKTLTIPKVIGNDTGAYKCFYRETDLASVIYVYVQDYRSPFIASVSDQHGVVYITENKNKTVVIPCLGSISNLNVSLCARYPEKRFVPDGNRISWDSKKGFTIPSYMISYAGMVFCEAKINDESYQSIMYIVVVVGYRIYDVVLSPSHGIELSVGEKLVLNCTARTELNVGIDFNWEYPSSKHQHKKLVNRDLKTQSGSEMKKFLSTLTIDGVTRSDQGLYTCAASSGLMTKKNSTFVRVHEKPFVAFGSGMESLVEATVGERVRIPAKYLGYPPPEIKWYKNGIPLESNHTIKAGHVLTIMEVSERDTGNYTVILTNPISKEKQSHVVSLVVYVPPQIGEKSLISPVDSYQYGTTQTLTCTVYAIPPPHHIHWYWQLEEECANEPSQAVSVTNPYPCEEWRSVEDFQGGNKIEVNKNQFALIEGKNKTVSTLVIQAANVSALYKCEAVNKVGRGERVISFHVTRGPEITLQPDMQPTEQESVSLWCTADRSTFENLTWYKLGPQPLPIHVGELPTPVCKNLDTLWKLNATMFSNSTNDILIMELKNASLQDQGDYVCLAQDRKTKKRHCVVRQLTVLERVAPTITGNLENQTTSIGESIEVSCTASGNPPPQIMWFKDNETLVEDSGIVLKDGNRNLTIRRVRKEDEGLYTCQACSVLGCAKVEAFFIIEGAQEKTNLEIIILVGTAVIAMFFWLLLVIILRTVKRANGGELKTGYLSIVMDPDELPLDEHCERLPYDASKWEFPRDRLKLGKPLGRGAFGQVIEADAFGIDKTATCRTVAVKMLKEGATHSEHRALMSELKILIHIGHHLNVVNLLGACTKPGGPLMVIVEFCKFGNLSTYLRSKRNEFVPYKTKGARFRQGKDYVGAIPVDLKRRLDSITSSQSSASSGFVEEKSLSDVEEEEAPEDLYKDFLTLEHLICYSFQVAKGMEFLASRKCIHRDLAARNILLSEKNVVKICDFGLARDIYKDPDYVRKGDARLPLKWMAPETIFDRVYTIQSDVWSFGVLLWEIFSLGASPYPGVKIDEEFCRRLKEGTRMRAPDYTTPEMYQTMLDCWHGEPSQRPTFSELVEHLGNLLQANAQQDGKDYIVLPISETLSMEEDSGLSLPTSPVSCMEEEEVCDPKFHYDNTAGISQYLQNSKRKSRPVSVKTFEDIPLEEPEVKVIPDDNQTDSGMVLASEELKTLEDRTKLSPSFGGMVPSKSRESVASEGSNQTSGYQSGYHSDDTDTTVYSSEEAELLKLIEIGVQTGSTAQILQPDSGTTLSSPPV
T1 sequence (Q00535 whole entry): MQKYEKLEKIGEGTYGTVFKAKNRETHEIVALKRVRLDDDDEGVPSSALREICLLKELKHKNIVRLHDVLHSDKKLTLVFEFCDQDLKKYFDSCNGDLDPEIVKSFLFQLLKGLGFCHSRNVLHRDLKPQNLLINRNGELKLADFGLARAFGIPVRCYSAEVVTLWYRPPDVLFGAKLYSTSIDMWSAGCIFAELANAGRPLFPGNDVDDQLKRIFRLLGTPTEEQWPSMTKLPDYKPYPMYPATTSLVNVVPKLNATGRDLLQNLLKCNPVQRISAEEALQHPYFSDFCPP
T1 sequence (Q15078 99-307 partner limits assumed): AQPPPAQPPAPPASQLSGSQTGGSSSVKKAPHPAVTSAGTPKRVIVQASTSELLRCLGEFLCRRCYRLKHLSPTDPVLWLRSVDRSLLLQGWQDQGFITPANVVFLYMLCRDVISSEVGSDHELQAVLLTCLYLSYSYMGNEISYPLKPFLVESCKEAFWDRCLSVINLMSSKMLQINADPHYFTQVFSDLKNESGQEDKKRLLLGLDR
Sequence of Cyclin-dependent kinase 1/cyclin B1 (Homo sapiens) (P06493 whole entry, looked up): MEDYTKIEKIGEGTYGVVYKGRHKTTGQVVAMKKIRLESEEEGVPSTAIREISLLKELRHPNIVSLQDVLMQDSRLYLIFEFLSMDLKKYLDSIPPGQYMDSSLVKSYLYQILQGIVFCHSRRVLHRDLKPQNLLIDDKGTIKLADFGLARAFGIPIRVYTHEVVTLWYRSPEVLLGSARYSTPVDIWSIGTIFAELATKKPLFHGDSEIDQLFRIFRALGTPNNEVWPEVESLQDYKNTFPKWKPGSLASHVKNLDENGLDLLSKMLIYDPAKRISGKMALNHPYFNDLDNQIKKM
Sequence of Cyclin-dependent kinase 1/cyclin B1 (Homo sapiens) (P14635 whole entry, looked up): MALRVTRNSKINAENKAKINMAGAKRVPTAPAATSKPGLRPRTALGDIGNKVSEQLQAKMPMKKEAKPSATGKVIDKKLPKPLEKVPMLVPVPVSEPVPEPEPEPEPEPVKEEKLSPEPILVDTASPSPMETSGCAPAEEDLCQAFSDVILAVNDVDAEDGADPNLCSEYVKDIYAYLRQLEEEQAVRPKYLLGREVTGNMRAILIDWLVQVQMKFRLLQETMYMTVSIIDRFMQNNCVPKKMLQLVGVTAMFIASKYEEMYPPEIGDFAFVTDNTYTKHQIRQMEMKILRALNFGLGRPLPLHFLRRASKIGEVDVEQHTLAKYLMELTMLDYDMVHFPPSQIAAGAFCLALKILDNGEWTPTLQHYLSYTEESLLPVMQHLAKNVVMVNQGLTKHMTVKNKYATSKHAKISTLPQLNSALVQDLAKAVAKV
Sequence of CDK3/Cyclin E (Homo sapiens) (P24864 whole entry, looked up): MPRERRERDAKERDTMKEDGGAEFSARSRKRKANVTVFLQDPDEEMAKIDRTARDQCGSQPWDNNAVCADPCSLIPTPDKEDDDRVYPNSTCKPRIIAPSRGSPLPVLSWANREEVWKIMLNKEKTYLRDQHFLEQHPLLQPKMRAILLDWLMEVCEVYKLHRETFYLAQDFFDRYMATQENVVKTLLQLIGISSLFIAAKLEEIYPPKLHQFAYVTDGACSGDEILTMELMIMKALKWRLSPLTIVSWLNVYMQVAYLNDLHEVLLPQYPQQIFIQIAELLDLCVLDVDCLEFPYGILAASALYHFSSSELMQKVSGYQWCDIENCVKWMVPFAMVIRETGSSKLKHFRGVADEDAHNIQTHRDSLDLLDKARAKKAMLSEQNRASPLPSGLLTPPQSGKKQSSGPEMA
Sequence of CDK3/Cyclin E (Homo sapiens) (Q00526 whole entry, looked up): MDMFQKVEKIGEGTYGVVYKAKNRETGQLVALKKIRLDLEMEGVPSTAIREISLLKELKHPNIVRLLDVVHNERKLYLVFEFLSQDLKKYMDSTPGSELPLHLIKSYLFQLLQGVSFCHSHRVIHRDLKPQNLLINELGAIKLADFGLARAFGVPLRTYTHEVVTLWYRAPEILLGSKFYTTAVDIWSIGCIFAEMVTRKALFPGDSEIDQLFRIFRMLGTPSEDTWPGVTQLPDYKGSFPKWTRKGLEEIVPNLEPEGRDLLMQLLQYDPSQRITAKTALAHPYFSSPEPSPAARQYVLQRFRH

SMILES | inhibition of growth at 1 µM [1] [%] | inhibition of growth at 1 µM [2] [%] | inhibition of growth at 10 µM [3] [%] | inhibition of growth at 1 µM [4] [%] | inhibition of growth at 10 µM [5] [%] | inhibition of growth at 10 µM [6] [%] | inhibition of growth at 1 µM [7] [%] | inhibition of growth at 10 µM [8] [%] | inhibition of growth at 10 µM [9] [%] | inhibition of growth at 10 µM [10] [%] | inhibition of growth at 1 µM [11] [%] | inhibition of growth at 1 µM [12] [%] | inhibition of growth at 1 µM [13] [%] | inhibition of growth at 10 µM [14] [%] | inhibition [15] [%] | inhibition [16] [%] | further results
CN(C)C(=O)c1cc2cnc(Nc3ccc(N)cn3)nc2n1C1CCCC1 | 12.3 | 3.7 | 68 | 60.1 | 61.1 | 68.7 | -0.6 | 61.5 | 82.1 | 62 | -21.2 | 18.8 |  |  |  |  | 
Nc1ccc(NC(=O)C2(C(=O)Nc3ccc(F)cc3)CC2)cc1F | 6.7 | 14 | 9.7 | 46.2 | 30.4 | 71.8 | 26.7 | 36 | 59.2 | 62.9 | 21.7 | 5.6 | 16.3 | 14.6 |  |  | 
CN(C)C(=O)c1cc2cnc(Nc3ccc(NC(=O)C4(C(=O)Nc5ccccc5F)CC4)cc3)nc2n1C1CCCC1 | 58 |  | 82.6 | 70.2 | 97.8 |  | 28.2 | 103 | 89.6 | 93.1 | 63.4 | 85.2 | 79.1 | 88.6 | -2 | 75 | 
CN(C)C(=O)c1cc2cnc(Nc3ccc(NC(=O)C4(C(=O)Nc5ccc(Br)cc5)CC4)cc3)nc2n1C1CCCC1 | 13.7 |  | 87.8 | 27.6 | 94.3 |  | 31.5 | 98.8 | 76.9 | 96.4 | 23.2 | 21.1 | -6.6 | 90.3 | 26 | 48 | 
CN(C)C(=O)c1cc2cnc(Nc3ccc(NC(=O)C4(C(=O)Nc5cccc(Cl)c5)CC4)cc3)nc2n1C1CCCC1 | 15.5 |  | 88.1 | 47.9 | 92.6 |  | 44 | 97.3 | 84.1 | 101 | 16.2 | 39.3 | 8.3 | 90.7 | 15 | 44 | 
CN(C)C(=O)c1cc2cnc(Nc3ccc(NC(=O)C4(C(=O)Nc5ccc(Cl)c(C(F)(F)F)c5)CC4)cc3)nc2n1C1CCCC1 | -2.4 | 16.5 | 48 | 39.5 | 55.8 | 55.6 | 2.1 | 61.1 | 90.4 | 91.9 | -11.2 | 6.9 | 1.1 | 88.1 | 4 | 24 | 
CN(C)C(=O)c1cc2cnc(Nc3ccc(NC(=O)C4(C(=O)Nc5ccc(F)cc5)CC4)cc3F)nc2n1C1CCCC1 | -0.9 | 6.2 | 33 | 52.3 | 67.9 | 49.5 | 11.9 | 44.4 | 82.6 | 53 | 6.6 | 6.3 |  |  | 33 | 87 | 
CN(C)C(=O)c1cc2cnc(Nc3ccc(NC(=O)C4(C(=O)Nc5ccc(O)cc5)CC4)cc3)nc2n1C1CCCC1 | 80.7 | 62.3 | 90.9 | 87.4 | 95.8 | 99.9 | 90.4 | 94.3 | 89.7 | 104 | 69.5 | 91.5 | 93.6 | 94.4 | 36 | 95 | inhibition [17]: 89%; inhibition [18]: 90%; inhibition [19]: 88%; inhibition [20]: -9%; inhibition [21]: 94%; inhibition [22]: 26%; inhibition [23]: 0%; inhibition [24]: 86%; inhibition [25]: 90%; inhibition [26]: 23%; inhibition [27]: 88%
CN(C)C(=O)c1cc2cnc(Nc3ccc(NC(=O)C4(C(=O)Nc5cccc(O)c5)CC4)cc3)nc2n1C1CCCC1 | 58.5 | 57 | 86 | 77.5 | 83.7 | 96.6 | 75.5 | 75.7 | 78.5 | 94.9 | -19.8 | 80.7 |  |  | 24 | 94 | 
